ChEMBL document CHEMBL1143985, “Aryl azoles with neuroprotective activity--parallel synthesis and attempts at target identification” (2008)
The source made the active and inactive calls. The rule behind the calls is not given here.

Experiments:
[1] = Neuroprotective effect against NMDA-induced toxicity in Sprague-Dawley rat mixed cortical neurons assessed as LDH release at 10 uM co-treated with NMDA; format: functional, Cortical neurone
How it was run: (§1)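 Mixed cortical cultures from E16 Sprague–Dawley rat neocortex, grown in Neurobasal with 5% FBS and used at 12 days in vitro. Compound added 20 min (co-treatment) or 24 h (pre-treatment) before NMDA (60 µM). MK-801 10 µM served as positive control. After 24 h, LDH release was read and normalized to the NMDA-released level. Technical replicates per sample were combined across independent experiments.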

[2] = Displacement of [3H]batrachotoxinin from sodium channel site 2 at 10 uM relative to veratridine
[3] = Neuroprotective effect against veratridine-induced toxicity in Sprague-Dawley rat mixed cortical neurons assessed as XTT release at 10 uM pre-treated before veratridine treatment; format: functional, Cortical neurone
[4] = Neuroprotective effect against veratridine-induced toxicity in Sprague-Dawley mixed rat cortical neurons assessed as LDH release at 1 uM co-treated with veratridine
[5] = Neuroprotective effect against veratridine-induced toxicity in Sprague-Dawley rat pure cortical neurons assessed as XTT release at 1 uM co-treated with veratridine; format: functional, Cortical neurone
How it was run: (§2)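 E16 Sprague–Dawley rat cortical cultures, either mixed (Neurobasal with 5% FBS) or pure neuronal (Neurobasal with B27), used at 12 days in vitro. Compound at 1 or 10 µM was added 20 min before veratridine (60 µM). Viability was read 24 h later by LDH release in mixed cultures and XTT in pure cultures, normalized to veratridine. Three experiments, eight replicates each.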

[6] = Neuroprotective effect against veratridine-induced toxicity in Sprague-Dawley rat pure cortical neurons assessed as XTT release at 10 uM co-treated with veratridine; format: functional, Cortical neurone; how it was run: as §2
[7] = Neuroprotective effect against veratridine-induced toxicity in Sprague-Dawley mixed rat cortical neurons assessed as LDH release at 10 uM co-treated with veratridine
[8] = Neuroprotective effect against NMDA-induced toxicity in Sprague-Dawley rat mixed cortical neurons assessed as LDH release at 1 uM pretreated before NMDA treatment; format: functional, Cortical neurone; how it was run: as §1
[9] = Neuroprotective effect against NMDA-induced toxicity in Sprague-Dawley rat mixed cortical neurons assessed as LDH release at 1 uM co-treated with NMDA; format: functional, Cortical neurone; how it was run: as §1
[10] = Neuroprotective effect against NMDA-induced toxicity in Sprague-Dawley rat mixed cortical neurons assessed as LDH release at 10 uM pre-treated before NMDA treatment; format: functional, Cortical neurone; how it was run: as §1
Cortical neurone = test: Neuroprotective effect against NMDA-induced toxicity in Sprague-Dawley rat mixed cortical neurons assessed as LDH release at 0.1 uM co-treated with NMDA; format: functional; how it was run: as §1

SMILES	Activity [1] [%]	inhibition [2] [%]	other results
COc1cccc(-c2cc(-c3ccccc3)n[nH]2)c1	76	27	–
Cn1nc(-c2ccc([N+](=O)[O-])cc2)cc1-c1ccccc1	86.3	8	–
CC(=O)N1N=C(c2ccccc2)CC1c1cccc(Cl)c1 (stereo unspecified)	86.4	27	–
COc1ccc(C(=O)O[C@H]2CC[C@@]3(C)[C@@H]4CC[C@H]5[C@]6(O)C[C@H](O)[C@@]7(O)[C@@H](CN8C[C@@H](C)CC[C@H]8[C@@]7(C)O)[C@]6(O)C[C@@]53O[C@]24O)cc1OC	–	100	–
CC(=O)N1N=C(c2ccc([N+](=O)[O-])cc2)CC1c1ccccc1 (stereo unspecified)	85.5	17	–
COc1ccccc1-c1cnn(-c2ccccc2)c1	80.3	–	Activity [2]: inactive
Cn1nc(-c2ccccc2)cc1-c1cccc(Cl)c1	65.6	15	–
Cn1nc(-c2ccc(Cl)cc2)cc1-c1ccccc1	87.3	13	–
COc1cccc(C2CC(c3ccccc3)=NN2C(C)=O)c1 (stereo unspecified)	81	16	–
O=[N+]([O-])c1cccc(-c2cc(-c3ccccc3)n[nH]2)c1	75.6	15	Activity [3]: 70%; Activity [4]: 77.6%; Activity [5]: 80.9%; Activity [6]: 51.2%; Activity [7]: 26.6%
O=[N+]([O-])c1ccc(-c2cc(-c3ccccc3)n[nH]2)cc1	89	14	–
Clc1cccc(-c2cc(-c3ccccc3)n[nH]2)c1	96.4	21	–
Cn1nc(-c2ccccc2)cc1-c1ccc2[nH]ccc2c1	67.1	41	Activity [8]: 90.2%; Activity [9]: 80.3%; Activity [3]: 40%; Activity [4]: 87.9%; Activity [5]: 82.7%; Activity [6]: 56.8%; Activity [10]: 86%; Activity (Cortical neurone): inactive; Activity [7]: 63.2%
COc1ccc(-c2cc(-c3ccccc3)n(C)n2)cc1	70.4	8	–
Cn1nc(-c2ccccc2)cc1-c1c[nH]c2ccccc12	76.7	14	–
Cn1nc(-c2ccc(C(=O)O)cc2)cc1-c1ccc(C(C)(C)C)cc1	61.1	–	Activity [2]: inactive
COc1ccc(-c2cc(-c3ccccc3)n[nH]2)cc1	67.2	30	Activity [8]: 91.1%; Activity [9]: 81.7%; Activity [3]: 50%; Activity [4]: 80.9%; Activity [5]: 70.4%; Activity [6]: 64.9%; Activity [10]: 95%; Activity [7]: 49.2%
Clc1ccc(-c2cc(-c3ccccc3)n[nH]2)cc1	66.1	16	Activity [3]: 70%; Activity [4]: 74.1%; Activity [5]: 75%; Activity [6]: 56.5%; Activity [7]: 24.2%
Cn1nc(-c2ccccc2)cc1-c1cccc([N+](=O)[O-])c1	85.5	4	–
COc1cccc(-c2cc(-c3ccccc3)nn2C)c1	78.3	12	–
